We go through eight compounds from ChEMBL document CHEMBL1781892, “Microwave assisted synthesis and structure-activity relationship of 4-hydroxy-N'-[1-phenylethylidene]-2H/2-methyl-1,2-benzothiazine-3-carbohydrazide 1,1-dioxides as anti-microbial agents” (2011).

Assay [1] has as its system Aspergillus niger. Nature of the assay: Antifungal activity against Aspergillus niger using 1 x 10^5 spore/100 uL after 72 hrs by microdilution method. The class given is functional. In general terms: Dilution methods test growth across graded concentrations, often in twofold steps.
Assay [2] deals with Aspergillus flavus. Nature of the assay: Antifungal activity against Aspergillus flavus using 1 x 10^5 spore/100 uL after 72 hrs by microdilution method. Format: functional.
The subject of assay [3] is Aspergillus fumigatus. Nature of the assay: Antifungal activity against Aspergillus fumigatus using 1 x 10^5 spore/100 uL after 72 hrs by microdilution method. The class given is functional.
Assay [4] concerns Trichoderma viride. The assay can be described thus: Antifungal activity against Trichoderma viride using 1 x 10^5 spore/100 uL after 72 hrs by microdilution method. Format: functional.
Assay [5] in a line: Antifungal activity against Trichoderma reesei using 1 x 10^5 spore/100 uL after 72 hrs by microdilution method. The class given is functional. Put shortly: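 Spores washed from malt agar cultures with sterile 0.85% saline plus 0.1% Tween 80, adjusted to about 1.0×10^5 per 100 µl well. Compounds from a 1 mg/ml DMSO stock were serially diluted in malt broth with inoculum in 96-well plates and incubated 72 h at 28 °C. MIC is the lowest concentration with no visible growth under a binocular microscope. DMSO served as negative control.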

The subject of assay [6] is Curvularia australiensis. Nature of the assay: Antifungal activity against Drechslera australiensis using 1 x 10^5 spore/100 uL after 72 hrs by microdilution method. Format: functional.
Assay [7] deals with Aspergillus niger. The assay can be described thus: Antifungal activity against Aspergillus niger using 1 x 10^5 spore/100 uL assessed as 99.5% fungal killing of original inoculum after 72 hrs by microdilution method. The class given is functional.
For assay [8], the system named is Aspergillus flavus. The assay can be described thus: Antifungal activity against Aspergillus flavus using 1 x 10^5 spore/100 uL assessed as 99.5% fungal killing of original inoculum after 72 hrs by microdilution method. Format: functional.
Assay [9] has as its system Aspergillus fumigatus. The assay can be described thus: Antifungal activity against Aspergillus fumigatus using 1 x 10^5 spore/100 uL assessed as 99.5% fungal killing of original inoculum after 72 hrs by microdilution method. The class given is functional.
The subject of assay [10] is Trichoderma viride. Nature of the assay: Antifungal activity against Trichoderma viride using 1 x 10^5 spore/100 uL assessed as 99.5% fungal killing of original inoculum after 72 hrs by microdilution method. The class given is functional.
The nature of assay [11]: Antifungal activity against Trichoderma reesei using 1 x 10^5 spore/100 uL assessed as 99.5% fungal killing of original inoculum after 72 hrs by microdilution method. The class given is functional.
Assay [12] relates to Curvularia australiensis. Nature of the assay: Antifungal activity against Drechslera australiensis using 1 x 10^5 spore/100 uL assessed as 99.5% fungal killing of original inoculum after 72 hrs by microdilution method. Format: functional.
The test system of assay [13] is Bacillus cereus. Nature of the assay: Antibacterial activity against Bacillus cereus using 1 x 10^4 CFU/ml inoculum after 24 hrs by microdilution method. The class given is functional.
The test system of assay [14] is Bacillus subtilis. Nature of the assay: Antibacterial activity against Bacillus subtilis using 1 x 10^4 CFU/ml inoculum after 24 hrs by microdilution method. Format: functional.
In assay [15] the test system is Bacillus thuringiensis. The assay can be described thus: Antibacterial activity against Bacillus thuringiensis using 1 x 10^4 CFU/ml inoculum after 24 hrs by microdilution method. The class given is functional.
Assay [16] has as its system Staphylococcus aureus. The assay can be described thus: Antibacterial activity against Staphylococcus aureus using 1 x 10^4 CFU/ml inoculum after 24 hrs by microdilution method. The class given is functional.
Assay [17] has as its system Escherichia coli. Nature of the assay: Antibacterial activity against Escherichia coli using 1 x 10^4 CFU/ml inoculum after 24 hrs by microdilution method. The class given is functional.
For assay [18], the system named is Pseudomonas aeruginosa. Nature of the assay: Antibacterial activity against Pseudomonas aeruginosa using 1 x 10^4 CFU/ml inoculum after 24 hrs by microdilution method. Format: functional.
Assay [19] deals with Salmonella typhi. The assay can be described thus: Antibacterial activity against Salmonella typhi using 1 x 10^4 CFU/ml inoculum after 24 hrs by microdilution method. Format: functional, Salmonella enterica subsp. enterica serovar Typhi.

For `C/C(=N\NC(=O)C1=C(O)c2ccccc2S(=O)(=O)N1C)c1ccc(F)cc1F`, the MIC in assay [1] stood at 76.5 ×10⁻² umol; in [2], 76.3 ×10⁻² umol; in [3] it was 69.6 ×10⁻² umol; in assay [4], 72.1 ×10⁻² umol; in assay [5] it was 68.4 ×10⁻² µmol; in [6], 72.1 ×10⁻² umol. Moreover, the MIC in [13] came to 7.5 ×10⁻² umol; in assay [14], 7.8 ×10⁻² umol; in [15], 8 ×10⁻² umol; in assay [16], 27.6 ×10⁻² umol; in assay [17] it was 28.9 ×10⁻² umol; in assay [18], 30.5 ×10⁻² umol. In [19], this compound had an MIC of 33.1 ×10⁻² umol. Also, the MFC in [7] came out at 143.6 ×10⁻² umol; in [8] it was 149.4 ×10⁻² umol; in [9] it was 140.1 ×10⁻² umol; in assay [10], 143 ×10⁻² umol; in assay [11], 130 ×10⁻² µmol; in assay [12] it was 144.2 ×10⁻² umol.
For the compound `C/C(=N\NC(=O)C1=C(O)c2ccccc2S(=O)(=O)N1C)c1ccc(I)cc1`, the MIC in [1] was 91.4 ×10⁻² umol; in assay [2], 89.8 ×10⁻² umol; in [3] it was 81.9 ×10⁻² umol; in [4] it was 71.1 ×10⁻² umol; in assay [5], 70.1 ×10⁻² µmol; in assay [6], 74 ×10⁻² umol. The MIC is 9 ×10⁻² umol in [13]; 9.3 ×10⁻² umol in assay [14]; 9.2 ×10⁻² umol in assay [15]; 28 ×10⁻² umol in assay [16]; 29.3 ×10⁻² umol in assay [17]; 30.5 ×10⁻² umol in assay [18]. For the same compound, the MIC in assay [19] was 33.2 ×10⁻² umol. In addition, the MFC was determined as 198.4 ×10⁻² umol in [7]; 190.7 ×10⁻² umol in assay [8]; 159.8 ×10⁻² umol in assay [9]; 139.2 ×10⁻² umol in [10]; 123 ×10⁻² µmol in [11]; 150.6 ×10⁻² umol in assay [12].
Take `C/C(=N\NC(=O)C1=C(O)c2ccccc2S(=O)(=O)N1)c1ccc(F)cc1F`: the MIC in assay [1] came to 76.6 ×10⁻² umol; in assay [2], 76.4 ×10⁻² umol; in [3], 69.8 ×10⁻² umol; in assay [4], 72 ×10⁻² umol; in assay [5] it was 69 ×10⁻² µmol; in [6] it was 72.3 ×10⁻² umol. Further, the MIC is recorded as 7.8 ×10⁻² umol in assay [13]; 8 ×10⁻² umol in assay [14]; 8.2 ×10⁻² umol in assay [15]; 28.1 ×10⁻² umol in assay [16]; 29.2 ×10⁻² umol in [17]; 30.6 ×10⁻² umol in assay [18]. Moreover, the MIC in assay [19] worked out at 33.2 ×10⁻² umol. Besides, the MFC in assay [7] was found to be 160.3 ×10⁻² umol; in [8], 168.7 ×10⁻² umol; in assay [9], 118.2 ×10⁻² umol; in assay [10], 139.6 ×10⁻² umol; in [11], 138 ×10⁻² µmol; in [12], 145.7 ×10⁻² umol.
Regarding `C/C(=N\NC(=O)C1=C(O)c2ccccc2S(=O)(=O)N1C)c1ccccc1O`, the MIC was more than 100 ×10⁻² umol in assay [1]; more than 100 ×10⁻² umol in assay [2]; more than 100 ×10⁻² umol in [3]; more than 100 ×10⁻² umol in assay [4]; more than 100 ×10⁻² µmol in [5]; more than 100 ×10⁻² umol in assay [6]. The MIC in [13] is 4 ×10⁻² umol; in assay [14], 4.2 ×10⁻² umol; in assay [15], 4 ×10⁻² umol; in assay [16], 17.7 ×10⁻² umol; in [17], 19.6 ×10⁻² umol; in assay [18], 20.2 ×10⁻² umol. Further, the MIC in assay [19] worked out at 22.3 ×10⁻² umol. Further, the MFC in [7] was more than 200 ×10⁻² umol; in assay [8], more than 200 ×10⁻² umol; in assay [9] it was more than 200 ×10⁻² umol; in [10] it was more than 200 ×10⁻² umol; in assay [11], more than 200 ×10⁻² µmol; in assay [12], more than 200 ×10⁻² umol.
For the compound `COc1cccc(/C(C)=N/NC(=O)C2=C(O)c3ccccc3S(=O)(=O)N2)c1`, the MIC came out at 90.1 ×10⁻² umol in assay [1]; 92.7 ×10⁻² umol in [2]; 85.9 ×10⁻² umol in [3]; 80.7 ×10⁻² umol in [4]; 80 ×10⁻² µmol in assay [5]; 82 ×10⁻² umol in assay [6]. Also, the MIC in assay [13] is on record as 7.2 ×10⁻² umol; in assay [14], 7.5 ×10⁻² umol; in [15] it was 7.7 ×10⁻² umol; in assay [16], 24.5 ×10⁻² umol; in assay [17], 25.6 ×10⁻² umol; in assay [18] it was 26.7 ×10⁻² umol. The same compound gave an MIC in [19] of 29.3 ×10⁻² umol. In addition, the MFC in [7] turned out to be 176.3 ×10⁻² umol; in assay [8], 198.4 ×10⁻² umol; in assay [9] it was 181.2 ×10⁻² umol; in assay [10], 149.9 ×10⁻² umol; in [11] it was 161 ×10⁻² µmol; in assay [12], 162.7 ×10⁻² umol.
Consider `C/C(=N\NC(=O)C1=C(O)c2ccccc2S(=O)(=O)N1C)c1ccc(N)cc1`, for which the MIC is 83.7 ×10⁻² umol in assay [1]; 82.9 ×10⁻² umol in assay [2]; 73.6 ×10⁻² umol in [3]; 71.1 ×10⁻² umol in assay [4]; 68 ×10⁻² µmol in assay [5]; 69.8 ×10⁻² umol in [6]. Besides, the MIC in assay [13] was 6.2 ×10⁻² umol; in assay [14] it was 6.2 ×10⁻² umol; in [15], 6.3 ×10⁻² umol; in [16] it was 20.4 ×10⁻² umol; in assay [17], 22.4 ×10⁻² umol; in [18], 24.3 ×10⁻² umol. In assay [19], this compound displayed an MIC of 27.5 ×10⁻² umol. In addition, the MFC came to 167 ×10⁻² umol in [7]; 166.3 ×10⁻² umol in assay [8]; 151.6 ×10⁻² umol in assay [9]; 142 ×10⁻² umol in assay [10]; 136 ×10⁻² µmol in assay [11]; 133.7 ×10⁻² umol in [12].
Turning to `C/C(=N\NC(=O)C1=C(O)c2ccccc2S(=O)(=O)N1C)c1ccc(O)cc1`, the MIC in [1] was more than 100 ×10⁻² umol; in assay [2] it was more than 100 ×10⁻² umol; in assay [3], more than 100 ×10⁻² umol; in [4], more than 100 ×10⁻² umol; in assay [5], more than 100 ×10⁻² µmol; in assay [6], more than 100 ×10⁻² umol. Besides, the MIC is reported as 4.6 ×10⁻² umol in [13]; 4.8 ×10⁻² umol in [14]; 5 ×10⁻² umol in [15]; 18.9 ×10⁻² umol in assay [16]; 21 ×10⁻² umol in assay [17]; 22.1 ×10⁻² umol in assay [18]. The compound further gave an MIC in assay [19] of 25.1 ×10⁻² umol. For the same compound, the MFC in [7] is more than 200 ×10⁻² umol; in [8] it was more than 200 ×10⁻² umol; in assay [9] it was more than 200 ×10⁻² umol; in assay [10], more than 200 ×10⁻² umol; in assay [11] it was more than 200 ×10⁻² µmol; in assay [12], more than 200 ×10⁻² umol.
With `COc1ccc(/C(C)=N/NC(=O)C2=C(O)c3ccccc3S(=O)(=O)N2)cc1`, the MIC came out at 87.3 ×10⁻² umol in assay [1]; 86.2 ×10⁻² umol in assay [2]; 77.7 ×10⁻² umol in assay [3]; 80.5 ×10⁻² umol in assay [4]; 79.9 ×10⁻² µmol in assay [5]; 81.1 ×10⁻² umol in assay [6]. Also, the MIC in assay [13] stood at 7.8 ×10⁻² umol; in assay [14], 7.5 ×10⁻² umol; in assay [15], 7.8 ×10⁻² umol; in [16], 26.7 ×10⁻² umol; in assay [17], 27.8 ×10⁻² umol; in assay [18] it was 29.3 ×10⁻² umol. In [19], this compound gave an MIC of 32.7 ×10⁻² umol. Moreover, the MFC in assay [7] stood at 179.5 ×10⁻² umol; in assay [8] it was 169.3 ×10⁻² umol; in assay [9] it was 153.6 ×10⁻² umol; in [10] it was 158.8 ×10⁻² umol; in assay [11], 160 ×10⁻² µmol; in [12], 159.6 ×10⁻² umol.
